Tests used:
[1] = tested on: HCT-8; assay: Induction of apoptosis in human HCT8 cells assessed as apoptotic nuclei at 5 uM after 24 hrs by acridine orange/ethidium bromide staining based fluorescence microscopy; type: functional
How it was run: (§1)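 Cells exposed 24 h, with or without 24 h pretreatment with 1-bromoheptane. Cell suspension mixed with acridine orange/ethidium bromide (each 100 in PBS) and spread on slide. 300 cells counted per point by fluorescence microscopy to give % apoptotic cells. Mean ± S.E.M. of three experiments.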

[2] = tested on: MDA-MB-435; assay: Induction of apoptosis in human MDA-MB-435 cells assessed as apoptotic nuclei at 5 uM after 24 hrs by acridine orange/ethidium bromide staining based fluorescence microscopy; type: functional; how it was run: as §1
[3] = tested on: PBMC; assay: Cytotoxicity against human PBMC cells after 72 hrs by Alamar Blue assay; type: cell-based
[4] = tested on: SF-295; assay: Induction of apoptosis in human SF295 cells assessed as apoptotic nuclei at 5 uM after 24 hrs by acridine orange/ethidium bromide staining based fluorescence microscopy in presence of 1-bromoheptane; type: functional; how it was run: as §1
[5] = tested on: MDA-MB-435; assay: Induction of apoptosis in human MDA-MB-435 cells assessed as apoptotic nuclei at 5 uM after 24 hrs by acridine orange/ethidium bromide staining based fluorescence microscopy in presence of 1-bromoheptane; type: functional; how it was run: as §1
[6] = tested on: SF-295; assay: Cytotoxicity against human SF295 cells after 72 hrs by MTT assay; type: functional, cell-based; conditions: SF-295, 72 h
[7] = tested on: MDA-MB-435; assay: Cytotoxicity against human MDA-MB-435 cells after 72 hrs by MTT assay; type: functional, cell-based; conditions: MDA-MB-435, 72 h
[8] = tested on: HL-60; assay: Cytotoxicity against human HL60 cells after 72 hrs by MTT assay; type: functional, cell-based; conditions: HL-60, 72 h
[9] = tested on: HL-60; assay: Induction of apoptosis in human HL60 cells assessed as apoptotic nuclei at 5 uM after 24 hrs by acridine orange/ethidium bromide staining based fluorescence microscopy; type: functional; how it was run: as §1
[10] = tested on: HL-60; assay: Induction of apoptosis in human HL60 cells assessed as apoptotic nuclei at 5 uM after 24 hrs by acridine orange/ethidium bromide staining based fluorescence microscopy in presence of 1-bromoheptane; type: functional; how it was run: as §1
[11] = tested on: HCT-8; assay: Induction of apoptosis in human HCT8 cells assessed as apoptotic nuclei at 5 uM after 24 hrs by acridine orange/ethidium bromide staining based fluorescence microscopy in presence of 1-bromoheptane; type: functional; how it was run: as §1
[12] = tested on: SF-295; assay: Induction of apoptosis in human SF295 cells assessed as apoptotic nuclei at 5 uM after 24 hrs by acridine orange/ethidium bromide staining based fluorescence microscopy; type: functional; how it was run: as §1
[13] = tested on: HCT-8; assay: Cytotoxicity against human HCT8 cells after 72 hrs by MTT assay; type: functional, cell-based; conditions: HCT-8, 72 h

| SMILES | Activity [1] [%] | Activity [2] [%] | IC50 [3] [µM] | Activity [4] [%] | Activity [5] [%] | IC50 [6] [µM] | IC50 [7] [µM] | IC50 [8] [µM] | Activity [9] [%] | Activity [10] [%] | Activity [11] [%] | Activity [12] [%] | IC50 [13] [µM] |
| --- | --- | --- | --- | --- | --- | --- | --- | --- | --- | --- | --- | --- | --- |
| Cc1ccccc1-c1nc2ccc3c(c2[nH]1)C(=O)c1ccccc1C3=O | 5.33 | 6.33 | > 14.8 | 13.95 | 10.38 | > 14.8 | > 14.8 | > 14.8 | 11.47 | 10.75 | 9.17 | 11.85 | > 14.8 |
| CCCC1=C(OC2(CCC)C(=O)C(=O)c3ccccc3C2=O)C(=O)c2ccccc2C1=O (stereo not drawn) |  |  | > 11.6 |  |  | > 11.6 | > 11.6 | > 11.6 |  |  |  |  | > 11.6 |
| CC1(C)OC2=C(C(=O)C(=O)c3ccccc32)[C@H](n2cc(-c3ccc(Br)cc3)nn2)[C@H]1Br |  |  | 4.01 |  |  | 2.33 | 1.99 | 1.67 |  |  |  |  | 2.24 |
| O=C1c2ccccc2C(=O)c2c1ccc1nc(-c3ccccc3F)[nH]c21 |  |  | > 14.6 |  |  | > 14.6 | > 14.6 | > 14.6 |  |  |  |  | > 14.6 |
| C=CCC1=C(OC2(CC=C)C(=O)C(=O)c3ccccc3C2=O)C(=O)c2ccccc2C1=O (stereo not drawn) | 12.52 | 7.94 | > 11.7 | 11.47 | 11.36 | > 11.7 | > 11.7 | > 11.7 | 3.91 | 8.55 | 9.37 | 8.3 | > 11.7 |
| CCCC1=C(O)C(=O)C2=C(CCCC2)C1=O |  |  | > 22.7 |  |  | > 22.7 | > 22.7 | > 22.7 |  |  |  |  | 3.99 |
| COc1cc(-c2nc3ccc4c(c3[nH]2)C(=O)c2ccccc2C4=O)ccc1O |  |  | > 13.6 |  |  | > 13.6 | > 13.6 | > 13.6 |  |  |  |  | > 13.6 |
| O=C1c2ccccc2C(=O)c2c1ccc1nc(-c3cccc(F)c3)[nH]c21 |  |  | > 14.6 |  |  | > 14.6 | > 14.6 | > 14.6 |  |  |  |  | > 14.6 |
| CC1(C)OC2=C(C(=O)C(=O)c3ccccc32)[C@H](N=[N+]=[N-])[C@H]1Br |  |  | 3.58 |  |  | 1.93 | 1.54 | 1.43 |  |  |  |  | 2.42 |
| O=C1c2ccccc2C(=O)c2c1ccc1nc(-c3ccccc3O)[nH]c21 | 6.48 | 7.39 | > 14.7 | 9.91 | 10.04 | 3.87 | > 14.7 | > 14.7 | 8.21 | 12.59 | 4.19 | 11.73 | 3.64 |
| CC(C)CC1=C(O)C(=O)c2ccccc2C1=O |  |  | > 21.7 |  |  | > 21.7 | > 21.7 | > 21.7 |  |  |  |  | > 21.7 |
| CC(C)CCC1=C(O)C(=O)c2ccccc2C1=O |  |  | > 20.5 |  |  | > 20.5 | > 20.5 | > 20.5 |  |  |  |  | > 20.5 |
| CCCC1=C(O)C(=O)c2ccccc2C1=O |  |  | > 23.1 |  |  |  | > 23.1 | > 23.1 |  |  |  |  | > 23.1 |
